ChEMBL document CHEMBL4610098, “Isolation and Synthesis of Veranamine, an Antidepressant Lead from the Marine Sponge Verongula rigida” (J Nat Prod, 2020)
Activity calls are given as the source filed them. No cut-off for these calls is given here.

Columns and labels:
Mus musculus = test: Antidepressant activity in Swiss Webster (Harlan) mouse assessed as decrease in immobility time at 20 mg/kg, ip after 30 mins by forced swim test; format: functional, organism-based
How it was run: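 Mice housed five per cage on 12 h light/dark cycle, randomized (n = 6–10/group), given i.p. dose in saline, 10% ethanol or 10% ethanol/1% DMSO vehicle; desipramine 20 mg/kg as reference. Directly after 30 min locomotor session, each mouse placed in water-filled cylinder (8 cm depth, 25 °C), videotaped 6 min; immobility over final 4 min timed by three observers, averaged.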

D(3) dopamine receptor = D(3) dopamine receptor (Homo sapiens, UniProt P35462); test: Binding affinity to dopamine D3 receptor (unknown origin)
Mu-type opioid receptor = Mu-type opioid receptor (Homo sapiens, UniProt P35372); test: Binding affinity to MOR (unknown origin)
[1] = biological target: 5-hydroxytryptamine receptor 1B (Homo sapiens, UniProt P28222); test: Binding affinity to 5HT1B receptor (unknown origin)
[2] = biological target: Alpha-2C adrenergic receptor (Homo sapiens, UniProt P18825); test: Binding affinity to adrenoceptor alpha 2C (unknown origin)
[3] = biological target: Beta-1 adrenergic receptor (Homo sapiens, UniProt P08588); test: Binding affinity to beta1 adrenoceptor (unknown origin)
Histamine H1 receptor = Histamine H1 receptor (Homo sapiens, UniProt P35367); test: Binding affinity to histamine H1 receptor (unknown origin)
[4] = biological target: 5-hydroxytryptamine receptor 2C (Homo sapiens, UniProt P28335); test: Binding affinity to 5HT2C receptor (unknown origin)
[5] = biological target: Sodium-dependent serotonin transporter (Homo sapiens, UniProt P31645); test: Binding affinity to SERT (unknown origin)
[6] = biological target: Sigma intracellular receptor 2 (Homo sapiens, UniProt Q5BJF2); test: Binding affinity to sigma2 receptor (unknown origin)
[7] = biological target: 5-hydroxytryptamine receptor 3A (Homo sapiens, UniProt P46098); test: Binding affinity to 5HT3 receptor (unknown origin)
[8] = biological target: 5-hydroxytryptamine receptor 1E (Homo sapiens, UniProt P28566); test: Binding affinity to 5HT1E receptor (unknown origin)
[9] = biological target: Sodium-dependent noradrenaline transporter (Homo sapiens, UniProt P23975); test: Binding affinity to NET (unknown origin)
Histamine H3 receptor = Histamine H3 receptor (Homo sapiens, UniProt Q9Y5N1); test: Binding affinity to histamine H3 receptor (unknown origin)
D(2) dopamine receptor = D(2) dopamine receptor (Homo sapiens, UniProt P14416); test: Binding affinity to dopamine D2 receptor (unknown origin)
[10] = biological target: Alpha-2B adrenergic receptor (Homo sapiens, UniProt P18089); test: Binding affinity to adrenoceptor alpha 2B (unknown origin)
[11] = biological target: 5-hydroxytryptamine receptor 6 (Homo sapiens, UniProt P50406); test: Binding affinity to 5HT6 receptor (unknown origin)
[12] = Effect on locomotor activity in Swiss Webster (Harlan) mouse at 20 mg/kg, ip after 30 mins by automated activity monitoring system based assay; format: ADME, organism-based; settings: in vivo, 0.5 h
How it was run: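 Mice in groups of five, 12 h light/dark, randomized (n = 6–10/group), dosed i.p. in saline, 10% ethanol or 10% ethanol/1% DMSO vehicle, desipramine 20 mg/kg reference. Each mouse put in Plexiglas enclosure right after injection; photobeam interruptions recorded for 30 min, with counts from the last 10 min quantified and analyzed.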

[13] = biological target: 5-hydroxytryptamine receptor 5A (Homo sapiens, UniProt P47898); test: Binding affinity to 5HT5A receptor (unknown origin)
[14] = biological target: Alpha-1A adrenergic receptor (Homo sapiens, UniProt P35348); test: Binding affinity to adrenoceptor alpha 1A (unknown origin)
D(1B) dopamine receptor = D(1B) dopamine receptor (Homo sapiens, UniProt P21918); test: Binding affinity to dopamine D5 receptor (unknown origin)
[15] = biological target: 5-hydroxytryptamine receptor 2A (Homo sapiens, UniProt P28223); test: Binding affinity to 5HT2A receptor (unknown origin)
[16] = biological target: 5-hydroxytryptamine receptor 2B (Homo sapiens, UniProt P41595); test: Binding affinity to 5HT2B receptor (unknown origin)
[17] = biological target: T1, 5-hydroxytryptamine receptor 7 (Homo sapiens, UniProt P34969); test: Binding affinity to 5HT7 receptor (unknown origin)
[18] = biological target: 5-hydroxytryptamine receptor 1D (Homo sapiens, UniProt P28221); test: Binding affinity to 5HT1D receptor (unknown origin)
D(4) dopamine receptor = D(4) dopamine receptor (Homo sapiens, UniProt P21917); test: Binding affinity to dopamine D4 receptor (unknown origin)
Histamine H2 receptor = Histamine H2 receptor (Homo sapiens, UniProt P25021); test: Binding affinity to histamine H2 receptor (unknown origin)
[19] = biological target: Muscarinic acetylcholine receptor M3 (Homo sapiens, UniProt P20309); test: Binding affinity to muscarinic acetylcholine receptor M3 (unknown origin)
[20] = biological target: Kappa-type opioid receptor (Homo sapiens, UniProt P41145); test: Binding affinity to KOR (unknown origin)
[21] = biological target: Delta-type opioid receptor (Homo sapiens, UniProt P41143); test: Binding affinity to DOR (unknown origin)
D(1A) dopamine receptor = D(1A) dopamine receptor (Homo sapiens, UniProt P21728); test: Binding affinity to dopamine D1 receptor (unknown origin)
[22] = biological target: Muscarinic acetylcholine receptor M1 (Homo sapiens, UniProt P11229); test: Binding affinity to muscarinic acetylcholine receptor M1 (unknown origin)
[23] = biological target: Sodium-dependent dopamine transporter (Homo sapiens, UniProt Q01959); test: Binding affinity to DAT (unknown origin)
[24] = biological target: Alpha-2A adrenergic receptor (Homo sapiens, UniProt P08913); test: Binding affinity to adrenoceptor alpha 2A (unknown origin)
[25] = biological target: Muscarinic acetylcholine receptor M2 (Homo sapiens, UniProt P08172); test: Binding affinity to muscarinic acetylcholine receptor M2 (unknown origin)
[26] = biological target: Alpha-1B adrenergic receptor (Homo sapiens, UniProt P35368); test: Binding affinity to adrenoceptor alpha 1B (unknown origin)
[27] = biological target: Sigma non-opioid intracellular receptor 1 (Homo sapiens, UniProt Q99720); test: Binding affinity to sigma1 receptor (unknown origin)
[28] = biological target: Muscarinic acetylcholine receptor M5 (Homo sapiens, UniProt P08912); test: Binding affinity to muscarinic acetylcholine receptor M5 (unknown origin)
[29] = biological target: T1, 5-hydroxytryptamine receptor 7; test: Binding affinity to 5HT7A receptor (unknown origin)
Histamine H4 receptor = Histamine H4 receptor (Homo sapiens, UniProt Q9H3N8); test: Binding affinity to histamine H4 receptor (unknown origin)
[30] = biological target: Muscarinic acetylcholine receptor M4 (Homo sapiens, UniProt P08173); test: Binding affinity to muscarinic acetylcholine receptor M4 (unknown origin)
[31] = biological target: 5-hydroxytryptamine receptor 1A (Homo sapiens, UniProt P08908); test: Binding affinity to 5HT1A receptor (unknown origin)

T1 sequence (P34969 whole entry): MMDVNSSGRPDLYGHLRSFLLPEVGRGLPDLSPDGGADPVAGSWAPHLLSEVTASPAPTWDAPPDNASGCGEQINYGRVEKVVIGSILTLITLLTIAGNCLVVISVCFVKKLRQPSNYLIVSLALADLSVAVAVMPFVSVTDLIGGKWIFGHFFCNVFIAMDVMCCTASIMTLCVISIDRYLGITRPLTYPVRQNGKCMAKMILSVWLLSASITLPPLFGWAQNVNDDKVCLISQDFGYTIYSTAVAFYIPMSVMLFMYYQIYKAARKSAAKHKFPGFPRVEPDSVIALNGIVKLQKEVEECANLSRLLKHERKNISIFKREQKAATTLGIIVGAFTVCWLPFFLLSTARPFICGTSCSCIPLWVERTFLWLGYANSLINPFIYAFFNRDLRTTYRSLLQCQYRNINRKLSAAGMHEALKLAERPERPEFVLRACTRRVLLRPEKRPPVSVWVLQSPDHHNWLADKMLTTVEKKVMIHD
Sequence of Delta-type opioid receptor (P41143 whole entry): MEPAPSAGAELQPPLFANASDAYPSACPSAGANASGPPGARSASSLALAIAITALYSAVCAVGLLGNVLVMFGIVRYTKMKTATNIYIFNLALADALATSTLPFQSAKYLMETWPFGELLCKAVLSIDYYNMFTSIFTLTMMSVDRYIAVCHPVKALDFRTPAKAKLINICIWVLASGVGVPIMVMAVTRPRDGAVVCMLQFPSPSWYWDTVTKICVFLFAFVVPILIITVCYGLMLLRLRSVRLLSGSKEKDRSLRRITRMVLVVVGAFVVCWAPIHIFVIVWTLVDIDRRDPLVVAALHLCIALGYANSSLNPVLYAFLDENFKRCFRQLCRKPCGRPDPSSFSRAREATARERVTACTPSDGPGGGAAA
Sequence of Alpha-1A adrenergic receptor (P35348 whole entry): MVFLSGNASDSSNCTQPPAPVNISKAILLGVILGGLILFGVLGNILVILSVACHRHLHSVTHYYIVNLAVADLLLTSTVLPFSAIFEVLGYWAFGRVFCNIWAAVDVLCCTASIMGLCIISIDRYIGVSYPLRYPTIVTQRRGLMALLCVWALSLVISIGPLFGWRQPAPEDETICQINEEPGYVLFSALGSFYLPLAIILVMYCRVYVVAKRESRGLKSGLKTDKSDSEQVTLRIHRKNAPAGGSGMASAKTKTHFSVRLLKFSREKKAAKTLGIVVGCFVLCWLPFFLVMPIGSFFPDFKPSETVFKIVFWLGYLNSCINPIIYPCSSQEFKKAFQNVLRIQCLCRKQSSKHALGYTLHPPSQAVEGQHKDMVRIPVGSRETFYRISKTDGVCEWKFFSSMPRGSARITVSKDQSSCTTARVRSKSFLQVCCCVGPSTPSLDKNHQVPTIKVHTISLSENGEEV
Sequence of 5-hydroxytryptamine receptor 3A (P46098 whole entry): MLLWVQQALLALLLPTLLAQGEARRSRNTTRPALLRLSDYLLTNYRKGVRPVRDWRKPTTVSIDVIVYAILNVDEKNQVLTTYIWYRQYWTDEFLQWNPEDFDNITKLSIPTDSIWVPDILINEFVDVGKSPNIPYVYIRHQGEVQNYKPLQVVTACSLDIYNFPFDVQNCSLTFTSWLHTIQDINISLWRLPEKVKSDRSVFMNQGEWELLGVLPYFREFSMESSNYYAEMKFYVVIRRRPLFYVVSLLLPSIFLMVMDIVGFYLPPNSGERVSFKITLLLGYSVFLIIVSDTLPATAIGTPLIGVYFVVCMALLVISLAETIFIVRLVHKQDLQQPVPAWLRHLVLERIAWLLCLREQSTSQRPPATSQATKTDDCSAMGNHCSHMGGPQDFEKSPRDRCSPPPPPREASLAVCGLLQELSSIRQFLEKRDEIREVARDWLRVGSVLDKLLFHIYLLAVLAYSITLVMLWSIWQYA
Sequence of Alpha-1B adrenergic receptor (P35368 whole entry): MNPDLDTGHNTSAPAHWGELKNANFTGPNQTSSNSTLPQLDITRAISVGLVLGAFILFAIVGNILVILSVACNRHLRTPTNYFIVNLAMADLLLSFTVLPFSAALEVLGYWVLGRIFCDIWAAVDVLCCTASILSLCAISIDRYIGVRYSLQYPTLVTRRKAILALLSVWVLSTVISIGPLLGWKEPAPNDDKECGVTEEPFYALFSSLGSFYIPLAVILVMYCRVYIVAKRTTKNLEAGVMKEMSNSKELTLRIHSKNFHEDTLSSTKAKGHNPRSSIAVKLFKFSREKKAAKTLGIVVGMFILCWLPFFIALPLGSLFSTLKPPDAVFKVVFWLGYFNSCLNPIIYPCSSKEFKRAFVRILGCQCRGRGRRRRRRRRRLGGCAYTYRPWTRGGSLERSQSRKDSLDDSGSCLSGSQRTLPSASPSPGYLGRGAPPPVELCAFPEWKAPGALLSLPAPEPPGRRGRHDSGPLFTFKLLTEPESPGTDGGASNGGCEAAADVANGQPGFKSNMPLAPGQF
Sequence of Alpha-2C adrenergic receptor (P18825 whole entry): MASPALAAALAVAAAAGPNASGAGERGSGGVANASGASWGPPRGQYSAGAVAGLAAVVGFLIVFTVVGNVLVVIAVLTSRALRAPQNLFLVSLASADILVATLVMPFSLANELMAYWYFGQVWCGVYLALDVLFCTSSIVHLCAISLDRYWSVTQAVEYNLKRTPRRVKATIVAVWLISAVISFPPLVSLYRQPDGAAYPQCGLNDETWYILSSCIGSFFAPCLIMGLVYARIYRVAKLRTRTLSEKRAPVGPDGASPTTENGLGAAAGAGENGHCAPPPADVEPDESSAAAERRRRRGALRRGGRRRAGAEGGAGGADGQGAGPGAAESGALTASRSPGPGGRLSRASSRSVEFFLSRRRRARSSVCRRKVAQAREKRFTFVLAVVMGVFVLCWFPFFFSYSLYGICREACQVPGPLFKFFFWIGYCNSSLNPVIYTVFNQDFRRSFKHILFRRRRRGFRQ
Sequence of 5-hydroxytryptamine receptor 2C (P28335 whole entry): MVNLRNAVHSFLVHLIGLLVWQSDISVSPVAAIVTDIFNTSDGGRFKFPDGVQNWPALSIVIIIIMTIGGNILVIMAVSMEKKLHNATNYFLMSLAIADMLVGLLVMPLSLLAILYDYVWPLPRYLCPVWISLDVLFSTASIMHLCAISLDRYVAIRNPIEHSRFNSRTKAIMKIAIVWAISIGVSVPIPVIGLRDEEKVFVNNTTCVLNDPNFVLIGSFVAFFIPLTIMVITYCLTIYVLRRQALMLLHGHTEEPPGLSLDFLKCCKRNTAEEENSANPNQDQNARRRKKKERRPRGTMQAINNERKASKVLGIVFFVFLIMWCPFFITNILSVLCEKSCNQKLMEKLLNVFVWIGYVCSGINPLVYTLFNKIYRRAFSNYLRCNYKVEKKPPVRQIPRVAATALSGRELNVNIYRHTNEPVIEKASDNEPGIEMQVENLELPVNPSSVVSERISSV
Sequence of Mu-type opioid receptor (P35372 whole entry): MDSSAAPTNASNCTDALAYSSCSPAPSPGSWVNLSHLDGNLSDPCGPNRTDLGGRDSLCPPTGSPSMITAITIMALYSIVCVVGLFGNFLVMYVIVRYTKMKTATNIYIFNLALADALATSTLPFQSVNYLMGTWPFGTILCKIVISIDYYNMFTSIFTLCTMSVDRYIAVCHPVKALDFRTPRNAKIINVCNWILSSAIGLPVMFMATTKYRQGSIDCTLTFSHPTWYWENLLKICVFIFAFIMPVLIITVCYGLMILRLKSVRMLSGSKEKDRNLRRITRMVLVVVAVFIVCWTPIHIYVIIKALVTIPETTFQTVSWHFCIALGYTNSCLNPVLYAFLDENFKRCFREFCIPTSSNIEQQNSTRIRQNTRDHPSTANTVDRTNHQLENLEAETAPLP
Sequence of 5-hydroxytryptamine receptor 2B (P41595 whole entry): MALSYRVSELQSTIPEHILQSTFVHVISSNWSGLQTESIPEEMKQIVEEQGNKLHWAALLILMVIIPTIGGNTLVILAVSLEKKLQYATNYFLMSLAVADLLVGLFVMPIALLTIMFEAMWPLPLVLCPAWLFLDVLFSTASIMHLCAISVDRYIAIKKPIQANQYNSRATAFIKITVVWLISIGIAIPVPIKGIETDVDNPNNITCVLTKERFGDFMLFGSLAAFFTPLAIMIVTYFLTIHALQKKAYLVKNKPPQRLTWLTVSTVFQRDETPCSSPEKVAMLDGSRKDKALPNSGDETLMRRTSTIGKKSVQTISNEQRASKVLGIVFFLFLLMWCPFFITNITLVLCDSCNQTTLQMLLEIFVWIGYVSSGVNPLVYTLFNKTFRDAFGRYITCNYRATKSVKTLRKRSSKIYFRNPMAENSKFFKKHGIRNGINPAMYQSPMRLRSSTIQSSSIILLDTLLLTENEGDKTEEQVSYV
Sequence of Sodium-dependent dopamine transporter (Q01959 whole entry): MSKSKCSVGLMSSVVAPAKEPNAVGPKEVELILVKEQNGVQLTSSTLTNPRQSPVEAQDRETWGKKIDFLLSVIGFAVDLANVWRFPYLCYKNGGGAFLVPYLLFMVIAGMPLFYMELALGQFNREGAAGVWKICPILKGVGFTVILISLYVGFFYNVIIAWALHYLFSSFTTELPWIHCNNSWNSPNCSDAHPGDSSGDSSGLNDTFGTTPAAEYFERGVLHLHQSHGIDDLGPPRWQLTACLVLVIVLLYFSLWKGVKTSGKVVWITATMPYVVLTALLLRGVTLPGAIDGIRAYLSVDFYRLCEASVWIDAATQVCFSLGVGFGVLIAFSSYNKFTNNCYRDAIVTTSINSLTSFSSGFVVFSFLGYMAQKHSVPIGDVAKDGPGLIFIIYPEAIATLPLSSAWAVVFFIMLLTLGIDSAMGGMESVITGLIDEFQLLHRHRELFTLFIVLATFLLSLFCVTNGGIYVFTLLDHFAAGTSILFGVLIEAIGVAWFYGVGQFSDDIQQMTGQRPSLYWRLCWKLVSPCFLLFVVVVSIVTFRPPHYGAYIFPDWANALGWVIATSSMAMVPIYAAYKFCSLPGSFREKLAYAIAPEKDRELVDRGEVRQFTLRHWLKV
Sequence of Sigma non-opioid intracellular receptor 1 (Q99720 whole entry): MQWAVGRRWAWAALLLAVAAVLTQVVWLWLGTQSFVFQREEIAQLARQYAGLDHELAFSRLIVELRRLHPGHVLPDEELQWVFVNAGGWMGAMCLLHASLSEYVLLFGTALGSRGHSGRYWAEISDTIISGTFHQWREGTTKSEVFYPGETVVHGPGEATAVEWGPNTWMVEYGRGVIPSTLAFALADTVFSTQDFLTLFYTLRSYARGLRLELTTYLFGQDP

## CNCCCN1c2ccccc2CCc2ccccc21
Mus musculus
  Activity: Active

## Cc1nccc2c1C(C)(C)Nc1cc(Br)ccc1-2
D(3) dopamine receptor
  Ki: > 10 µM
Mu-type opioid receptor
  Ki: > 10 µM
[1]
  Ki: > 10 µM
[2]
  Ki: > 10 µM
[3]
  Ki: > 10 µM
Histamine H1 receptor
  Ki: > 10 µM
[4]
  Ki: > 10 µM
Mus musculus
  Activity: Active
[5]
  Ki: > 10 µM
[6]
  Ki: > 10 µM
[7]
  Ki: > 10 µM
[8]
  Ki: > 10 µM
[9]
  Ki: > 10 µM
Histamine H3 receptor
  Ki: > 10 µM
D(2) dopamine receptor
  Ki: > 10 µM
[10]
  Ki: > 10 µM
[11]
  Ki: > 10 µM
[12]
  Activity: Non-Toxic
[13]
  Ki: > 10 µM
[14]
  Ki: > 10 µM
D(1B) dopamine receptor
  Ki: > 10 µM
[15]
  Ki: > 10 µM
[16]
  Ki: 0.39 µM
[17]
  Ki: > 10 µM
[18]
  Ki: > 10 µM
D(4) dopamine receptor
  Ki: > 10 µM
Histamine H2 receptor
  Ki: > 10 µM
[19]
  Ki: > 10 µM
[20]
  Ki: > 10 µM
[21]
  Ki: > 10 µM
D(1A) dopamine receptor
  Ki: > 10 µM
[22]
  Ki: > 10 µM
[23]
  Ki: > 10 µM
[24]
  Ki: > 10 µM
[25]
  Ki: > 10 µM
[26]
  Ki: > 10 µM
[27]
  Ki: 0.56 µM
[28]
  Ki: > 10 µM
[29]
  Ki: > 10 µM
Histamine H4 receptor
  Ki: > 10 µM
[30]
  Ki: > 10 µM
[31]
  Ki: > 10 µM
